Assay outcomes: PubChem BioAssay, several laboratories
Most compounds without a hit are left out; they make up all but 1.4% or so of the library.
TPT1 inhibitor: Candida albicans TPT1 enzyme inhibitors, primary screen, biochemical, fluorescence polarization | recombinant caTPT1, FP RNA substrate dephosphorylation | inhibition, % at 5 µM | 300,000 tested, 0.81% active;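 active means inhibition above the mean of all tested compounds plus 3 SD, set per screening campaign, cut at about 24% in these data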;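 further: plate controls were DMSO alone for no effect and ferristatin control at 100 nM for full effect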
HNF4A DNA FP: change in binding of human HNF4A to DNA, primary screen, biochemical, fluorescence polarization, FITC-DNA; Hepatocyte nuclear factor 4-alpha (Homo sapiens), P41235; activity change, % at 10 µM; AID 1224865, 2016; 360,000 tested, 0.3% active; 1 h; in the data active means activity change above about 30%, passing the limit was not always enough
CSN deneddyl inh: inhibitors of CSN-mediated cullin deneddylation, primary screen, biochemical, fluorescence polarization, uHTS | 360,000 tested, 0.38% active | AID 651999, 2013 | inhibition, % at 12.5 µM | Purified CSN, SCF-Nedd8-OG deneddylation | COP9 signalosome complex subunit 5 (Homo sapiens), Q92905;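 active means pattern-corrected inhibition above about 35%, with an unprinted fluorescence ratio check between 0.5 and 1.5, limit read from the data, passing the limit was not always enough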;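 further: 0% = enzyme with substrate and 100% = substrate without enzyme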
Target sequence (Q92905 whole entry, looked up, one chain of several): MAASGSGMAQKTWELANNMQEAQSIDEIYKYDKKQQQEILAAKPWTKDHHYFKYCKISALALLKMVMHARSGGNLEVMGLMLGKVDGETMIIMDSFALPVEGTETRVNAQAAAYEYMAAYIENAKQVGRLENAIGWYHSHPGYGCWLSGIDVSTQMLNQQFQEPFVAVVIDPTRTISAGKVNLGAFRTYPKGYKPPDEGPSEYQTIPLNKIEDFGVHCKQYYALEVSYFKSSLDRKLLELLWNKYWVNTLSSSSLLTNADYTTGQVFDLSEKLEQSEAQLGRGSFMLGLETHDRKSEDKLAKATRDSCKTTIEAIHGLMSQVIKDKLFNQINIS
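Assay system: purified human Csn5 enzyme expressed in HEK293T cells; Input: 0.24 nM Csn5 enzyme, final concentration; Reagent: 10 nM SCFSkp2-Nedd8OG; Compound dosing: 12.5 µM single point; Times: reaction 90 min, room temperature; Technique: fluorescence polarization readout.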
IDE cell activ: human IDE activators in live cells, primary screen, fluorescence polarization, HEK cells, FAbeta-B substrate; AID 493087, 2011; FAbeta-B cleavage; 0% vehicle, 100% cell-free pure enzyme wells; activation, % at 5.96 µM; 340,000 tested, 0.073% active;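 active means activation above the mean of all tested compounds plus 3 SD, set per screening campaign, cut at about 17% in these data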
IDE inh: human IDE inhibitors in live cells, primary screen, fluorescence polarization, HEK cells, FAbetaB substrate; FAbetaB cleavage; inhibition, % at 5.59 µM; 320,000 tested, 0.41% active; AID 434962, 2010;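 active means percent inhibition above the average of all tested compounds plus 3 SD, set per screening campaign, cut at about 16% in these data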;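 further: IDE supplied by intact live HEK cells; FP after avidin binding of uncleaved biotin substrate so inhibition keeps polarization high; 0% = DMSO wells and 100% = 60 µM reference IDE inhibitor Ii1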
caTPT1 confirm: Candida albicans TPT1 inhibitors, confirmation, biochemical, fluorescence polarization, triplicate | shares compounds with TPT1 inhibitor | recombinant caTPT1, RNase T1 coupled | inhibition, % at 5 µM | 2,400 tested, 74% active | AID 2149, 2009;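 active means inhibition above the primary screen limit, the mean inhibition of all tested compounds plus 3 SD, cut at about 25% in these data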
RNase T1 inh: RNase T1 inhibitors, counter-screen for TPT1 inhibitor project, biochemical, fluorescence polarization; shares compounds with TPT1 inhibitor; RNase T1 cleavage, 1536-well; inhibition, % at 5 µM; 2,400 tested, 83% active;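 active means inhibition above the solvent-only control well mean plus 3 SD, limit set per screening run, cut at about 23% in these data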;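 further: plate controls were DMSO wells with enzyme for no effect and wells without RNase T1 for full effect; inhibitors block cleavage so intact labeled substrate keeps polarization high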
Target sequence (P00651 whole entry, looked up): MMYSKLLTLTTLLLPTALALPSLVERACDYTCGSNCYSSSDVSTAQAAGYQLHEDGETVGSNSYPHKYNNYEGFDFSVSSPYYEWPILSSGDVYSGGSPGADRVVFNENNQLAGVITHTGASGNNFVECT
Starred values were filed as active, the others as inactive.

O=C(COC(=O)CNC(=O)c1ccccc1F)Nc1ccc2c(c1)OCCO2 was read as TPT1 inhibitor 55*, HNF4A DNA FP 4, CSN deneddyl inh -3, IDE cell activ 3, IDE inh -3, caTPT1 confirm 4 and RNase T1 inh 6.
Nc1c(C(=O)O)sc2nc(-c3ccccc3)cc(-c3ccccc3)c12 was read as TPT1 inhibitor 22, HNF4A DNA FP 18, CSN deneddyl inh 2, IDE cell activ 10 and IDE inh 7.
`O=C1Nc2ccccc2-n2nnnc2C1N1CCN(C(=O)C2CCCO2)CC1` (stereo not drawn) gave HNF4A DNA FP 2 and CSN deneddyl inh 6.
`O=C(Nc1ccccc1N1CCCCC1)c1ccc(-c2cccc(Cl)c2)o1` gave TPT1 inhibitor 0, HNF4A DNA FP 3, CSN deneddyl inh 0, IDE cell activ 0 and IDE inh 3.
For COc1ccc(C(=O)N2C(=S)NC(=O)/C2=C\c2ccc(C)cc2)cc1 the results were TPT1 inhibitor 34*, HNF4A DNA FP 19, CSN deneddyl inh 43*, IDE cell activ 0, IDE inh -2, caTPT1 confirm 42* and RNase T1 inh 57*.
`Cc1c(N=N/C(C(=O)Nc2ccccc2)=C(/O)c2ccccc2)c(=O)n(-c2ccccc2)n1C` gave TPT1 inhibitor 55*, HNF4A DNA FP 22, CSN deneddyl inh 5, IDE cell activ 8, IDE inh 4, caTPT1 confirm 54* and RNase T1 inh 67*.
For Cc1cc(C)cc(C(=O)OCC(=O)N2CCCCCC2)c1 the results were HNF4A DNA FP 2, CSN deneddyl inh -2, IDE cell activ 4 and IDE inh 8.
Screening O=C(N/N=C/c1sc(N2CCOCC2)nc1-c1ccccc1)c1cccc(S(=O)(=O)N2CCOCC2)c1 returned TPT1 inhibitor 60*, HNF4A DNA FP 25, CSN deneddyl inh 21, IDE cell activ 5, IDE inh -3, caTPT1 confirm 60* and RNase T1 inh 69*.
Screening O=C1NN(c2ccc(Cl)c(Cl)c2)C(=O)/C1=C/c1ccc(-c2ccccc2C(=O)O)o1 returned HNF4A DNA FP -14, CSN deneddyl inh 8 and IDE cell activ 2.
Screening CCOC(=O)/C(N=Nc1c(C)n(C)n(-c2ccccc2)c1=O)=C(/O)c1ccccc1 returned TPT1 inhibitor -1, HNF4A DNA FP 1, CSN deneddyl inh -11, IDE cell activ 11 and IDE inh 3.
COc1ccc2c(c1)CC/C(=C\Nc1ccc3c(c1)OCO3)C2=O was read as TPT1 inhibitor 65*, HNF4A DNA FP 45*, CSN deneddyl inh 15, IDE cell activ -4, IDE inh 2, caTPT1 confirm 74* and RNase T1 inh 87*.
`COc1ccc2cc(/C=C3\SC(=S)NC3=O)c(N3CCOCC3)nc2c1` gave TPT1 inhibitor 11, HNF4A DNA FP 24, CSN deneddyl inh 21, IDE cell activ -2 and IDE inh 5.
For CCC1(C)NC(=O)N(CC(=O)Nc2sc3c(c2C(=O)OC)CCCCC3)C1=O (stereo not drawn) the results were TPT1 inhibitor 1, HNF4A DNA FP 2, CSN deneddyl inh 2, IDE cell activ 1 and IDE inh -3.
`N#C/C(=C\C=C\c1ccccc1)c1nc(-c2ccc3c(c2)OCO3)cs1` gave TPT1 inhibitor 37*, HNF4A DNA FP -19, CSN deneddyl inh 3, IDE cell activ 1, IDE inh 0, caTPT1 confirm 36* and RNase T1 inh 47*.
Screening COc1ccccc1Cc1c(-c2ccc(C#N)cc2)nc2c(Cl)cc(C(F)(F)F)cn12 returned HNF4A DNA FP 61 and CSN deneddyl inh 46*.
O=c1c(/C=C(\O)c2ccccc2)nc2ccccc2n1-c1ccccc1 was read as TPT1 inhibitor 119*, HNF4A DNA FP 46*, CSN deneddyl inh 19, IDE cell activ -2, IDE inh 3, caTPT1 confirm 86* and RNase T1 inh 95*.
For CSc1nnc(C)c(/C=C/Nc2ccc(F)cc2)n1 the results were TPT1 inhibitor 116*, HNF4A DNA FP 17, CSN deneddyl inh -6, IDE cell activ -14, IDE inh 4, caTPT1 confirm 101* and RNase T1 inh 105*.
COc1ccccc1/C=C1\SC(=S)N(C(C(=O)O)c2ccccc2)C1=O (stereo not drawn) was read as TPT1 inhibitor 4, HNF4A DNA FP -7, CSN deneddyl inh 1, IDE cell activ 5 and IDE inh 0.
`CSc1ccc(/C=C/C(=O)c2c(O)cc(C)oc2=O)cc1` gave TPT1 inhibitor 73*, HNF4A DNA FP 3, CSN deneddyl inh 11, IDE cell activ -4, IDE inh 15, caTPT1 confirm 26* and RNase T1 inh 46*.
COc1ccc(NC(=O)c2sc3nc(-c4cccnc4)ccc3c2N)cc1 was read as TPT1 inhibitor -25, HNF4A DNA FP -36, CSN deneddyl inh -4, IDE cell activ -10 and IDE inh 10.
`COc1ccc(N=Nc2nc(-c3ccccc3)c(-c3ccccc3)[nH]2)cc1` gave TPT1 inhibitor 31*, HNF4A DNA FP 20, CSN deneddyl inh 10, IDE cell activ -4, IDE inh -5, caTPT1 confirm 43* and RNase T1 inh 56*.
For Oc1c(C=Nc2cccc3cccnc23)sc2ccccc12 the results were TPT1 inhibitor 172*, IDE inh 49*, caTPT1 confirm 152* and RNase T1 inh 138*.
For Cc1nnc(SCc2nc3scc(-c4ccccc4)c3c(=O)[nH]2)s1 the results were TPT1 inhibitor 14, HNF4A DNA FP 17, CSN deneddyl inh 13, IDE cell activ 1 and IDE inh 1.
CCCCCC(O)CCC(=O)NNC1=CC(=O)CC(C)(C)C1 (stereo not drawn) was read as TPT1 inhibitor 69*, HNF4A DNA FP 4, CSN deneddyl inh -9, IDE cell activ 8, IDE inh 5, caTPT1 confirm 9 and RNase T1 inh 11.
N#Cc1c(NC(=O)CSc2ncccn2)oc(-c2ccccc2)c1-c1ccccc1 was read as TPT1 inhibitor 7, HNF4A DNA FP 2, CSN deneddyl inh -2, IDE cell activ 2 and IDE inh -1.
Screening COc1ccc(CN=Cc2[nH]c3ccc(Br)c(Cl)c3c2O)cc1 returned TPT1 inhibitor 88*, HNF4A DNA FP 64, CSN deneddyl inh 11, IDE cell activ -3, IDE inh 1, caTPT1 confirm 136* and RNase T1 inh 131*.
